Measured values taken from the array DNA melting data of Ke et al. (doi:10.1101/2024.01.08.574731).

How the values were obtained:
[1] = folding enthalpy; higher = less favourable; fluorescence melt of hairpins on a sequencing array, two-state fit; conditions: sodium 0.088 M
Method in brief: (§1)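 With Cy3 and quencher oligos annealed, library hairpins on a sequenced MiSeq flow cell were imaged for Cy3 fluorescence in 50 mM Na-HEPES pH 8.0, 25 mM NaCl, in 2.5 °C steps up to 60 °C. Melting temperature and folding enthalpy were derived from bootstrapped two-state fits of signals normalised to pre-quench Cy3 and to control constructs. Four replicates were combined by inverse variance, with fitted temperatures raised by 9.35 °C to match UV melts.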

[2] = melting temperature; fluorescence melt of hairpins on a sequencing array, two-state fit, raised by 9.35 °C to match UV melts; conditions: sodium 0.088 M
Method in brief: as §1

Sequence	folding enthalpy [1] [kcal/mol]	Tm [2] [°C]
GATCTGCGCCAGATC ((((((...))))))	-35.3	50.8
GCCAACGAAAGTTTAGGC ((((((....)))..)))	-28.2	43.8
GCATGGCGAAAGCGGTGC (((..((....))..)))	-23.8	56.1
GCGGTAGGAAACTGCTGC ((.(.((....)).).))	-27.5	45.5
GAATCCGAAAGGATTTTC ((((((....)))..)))	-15.7	48.9
GCGTCTTTACGC ((((....))))	-27.9	53.2
GACATCCGAAAGGAGGTC (((.(((....))).)))	-40	57.9
GATCGCTCTGGCGATC ((((((....))))))	-37.7	69.1
CGCCCCGGAAACGGCGCG (((.(((....))).)))	-36.5	52.1
GATCGCTATCGCGATC ((((((....))))))	-36.9	67.1
GATCGTTCCGACGATC ((((((....))))))	-40.9	56.1
GATCTCATAAGAGATC ((((((....))))))	-38.7	52.3
GGGGTCGAAAGACGCCCC ((((((....)))..)))	-13	60.2
GGCGGTGCGAAAGCAGCC (((..(((....))))))	-14.8	55.8
GTGAGAGGAAACTCTTGC (..((((....))))..)	-20.3	29.4
GGGAGCGAAAGCTACCCC ((((((....)))..)))	-12	59.8
GATCCGTGCCGGATC ((((((...))))))	-44.5	57.9
GTTCTAGGAAACTGGAAC ((((.((....)).))))	-28.7	42.2
GATCTTTCACAAGATC ((((((....))))))	-30.5	43.1
GCGGAGCGAAAGCTGGGC ((..(((....)))..))	-7.98	43.2
GTATAGCCGAAAGGCTAC (((..(((....))))))	-7.94	36.4
GGAGCTGGAAACGGCTTC (.(((.(....).))).)	-25.9	41.5
GTGATCCGAAAGGACCAC (((.(((....))).)))	-34.6	51.8

Sequence	folding enthalpy [1] [kcal/mol]	Tm [2] [°C]
GTCACGGCGAAAGCCGAC (((..(((....))))))	-6.5	27.9
GAGAGCCGAAAGGCGCTC (((.(((....))).)))	-22.9	67.8
GTGCAGGGAAACCCGCAC ((((.((....)).))))	-42.2	54.9
GATCAAAAACTTGATC ((((((....))))))	-26.5	34.9
CGTTACGGAAACGTCACG (((.(((....))).)))	-23.6	44.5
GTAATCTCGAAAGAGTAC (((..(((....))))))	-10.9	26.7
GCGAATATTCGC ((((....))))	-33.5	50.7
GCCCACGAAAGTGAAGGC ((((((....)))..)))	-28.2	52.1
GATCTCGTCGAGATC ((((((...))))))	-31.1	55.7
GGAACTCGAAAGAGATCC (((.(((....))).)))	-34.4	49.5
GATAAGCGAAAGCTGATC (((.(((....))).)))	-26.3	47.5
GTAGTCGAAAGACTTAC ((((((....))).)))	-13.2	39.9
ATTGGGAAACCAAT (((((....)))))	-16.9	40.3
GTGGTCGGAAACGACTGC (..((((....))))..)	-14.3	49.5
GCACGGCGAAAGCGTTGC (((..((....))..)))	-18.5	49.3
GGGCAAGCGAAAGCTCCC (((..(((....))))))	-19	44.6
GTTCTTGGAAACAAGAGC (.(((((....))))).)	-19.6	41.5
GTCACCGAAAGGTCGAC ((((((....))).)))	-20.1	48.1
GATCCCCGGAGGGATC ((((((....))))))	-19.2	59.5
GATCGTAGTCACGATC ((((((....))))))	-36.1	54.1
GACGGACCGAAAGGTGTC (((..(((....))))))	-17.9	41.3
GCTTAGGGAAACCTAGGC ((.((((....)))).))	-34.1	44.4
GATCTGGGCGCAGATC ((((((....))))))	-37.7	53.5

Sequence	folding enthalpy [1] [kcal/mol]	Tm [2] [°C]
GATCATCGGTATGATC ((((((....))))))	-34.2	46.5
CGAGACGGAAACGTTCG (((.(((....))))))	-26.3	40.9
GGACATGGAAACATGTCC (((((((....)))))))	-44.6	64.7
GCCTTCGAAAGAACAGGC ((((((....)))..)))	-26.7	40.9
GACTACGGAAACGTAGCC (.(((((....))))).)	-14.1	44.5
GTATGCCGAAAGGCGTAC (((.(((....))).)))	-26.2	63.4
GGTTGTCGAAAGACTACC (((.(((....))).)))	-46	52
GATTCGGAAACGAATC ((((((....))))))	-32.2	58.6
GTACGCGGAAACGCACAC ((..(((....)))..))	-13.8	33.1
GATCTGGTTCCAGATC ((((((....))))))	-47.1	53.5
GCGTGTGGAAACACACAC (.(((((....))))).)	-13.7	44.4
GCCGTCGAAAGACACGGC ((((((....)))..)))	-27.5	54.6
GTCGCGACGAAAGTCGAC (((..(((....))))))	-8.29	38.2
GCTTCAGGAAACTGGAGC (((.(((....))).)))	-38.5	49.9
GGAGAGGGAAACTTCTCC (((((.(....).)))))	-26.8	44.3
GTCGCGTCGAAAGACGAC (((..(((....))))))	-8.6	35.5
GCGGTCGAAAGACCCCGC ((((((....)))..)))	-14.9	47.5
GTAGAAGGAAACTTCTAC (((((((....)))))))	-40	51.4
GATCGGTCATCCGATC ((((((....))))))	-39.7	59.4
GATCCCTTAGGGATC ((((((...))))))	-38.3	66.1
GTTTTGGAAACAAAAC ((((((....))))))	-31.6	49.3
AGGCAGAAATGCCT (((((....)))))	-17.6	54.7
GTATAACGAAAGTTGTAC (((.(((....))).)))	-28.4	45.5
